# Assay results taken from ChEMBL document CHEMBL1134272, “Enantiomeric synthesis of D- and L-cyclopentenyl nucleosides and their antiviral activity against HIV and West Nile virus” (J Med Chem, 2001).
# Legend:
# CCRF-CEM = test: In vitro cytotoxicity in CEM cells.; format: functional, cell-based; details: Homo sapiens
# [1] = In vitro cytotoxicity in PBM cells.; format: functional, cell-based; details: Homo sapiens, PBMC
# [2] = tested on: Human immunodeficiency virus 1; test: In vitro antiviral activity against HIV-1 in human PBM cells.; format: functional, organism-based; details: Human immunodeficiency virus 1, PBMC
# West Nile virus = test: In vitro antiviral activity against West Nile Virus.; format: functional, organism-based
# Outline: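 Lightly confluent Vero cells in 96-well plates received serial compound dilutions and then 5 CCID50 of the WNV New York isolate, with test samples in triplicate. Cells were scored visually for cytopathic effect 6 days after virus exposure. Neutral red uptake (2-3 h, 37 °C; absorbance 540 and 405 nm) was used to verify the scoring. EC50 was obtained by regression on mean ratings or on percent-of-control absorbance.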
# Vero = test: In vitro cytotoxicity in vero cells.; format: functional, cell-based; details: Chlorocebus sabaeus
# Outline: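 Uninfected Vero cells were treated with serial compound dilutions, with toxicity controls in duplicate at each concentration, and were scored visually 6 days later. Scoring was confirmed by neutral red uptake (2-3 h, 37 °C; absorbance 540 and 405 nm) expressed as percent of control. IC50 was obtained by regression analysis.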
# [3] = tested on: Human immunodeficiency virus 1; test: The compound was evaluated for the antiviral activity against HIV-1 in human PBM cells; format: functional, organism-based
Structure (SMILES),IC50 (CCRF-CEM) [µM],IC50 [1] [µM],EC50 [2] [µM],EC50 (West Nile virus) [µM],IC50 (Vero) [µM],"IC50 ([3]; Human immunodeficiency virus 1, PBMC) [µM]",IC50 ([3]; pbm) [µM]
O=c1ccn([C@@H]2C=C(CO)[C@@H](O)[C@H]2O)c(=O)[nH]1,> 100,> 100,> 100,> 200,> 100,–,–
Nc1ccn([C@H]2C=C(CO)[C@H](O)[C@@H]2O)c(=O)n1,> 100,> 100,58.9,> 200,> 100,–,–
Nc1nc(O)c2ncn([C@@H]3C=C(CO)[C@@H](O)[C@H]3O)c2n1,> 100,> 100,> 100,> 200,> 100,–,–
OCC1=C[C@H](n2cnc3c(O)ncnc32)[C@@H](O)[C@H]1O,> 100,> 100,> 100,> 200,> 100,–,–
Nc1nc(=O)n([C@@H]2C=C(CO)[C@@H](O)[C@H]2O)cc1F,51.8,73.7,5.34,15,27.4,5.34,5.34
O=c1[nH]c(=O)n([C@@H]2C=C(CO)[C@@H](O)[C@H]2O)cc1F,> 100,> 100,93.1,> 200,> 100,–,–
Nc1ncnc2c1ncn2[C@H]1C=C(CO)[C@H](O)[C@@H]1O,> 100,> 100,> 100,> 200,> 100,–,–
Cc1cn([C@@H]2C=C(CO)[C@@H](O)[C@H]2O)c(=O)[nH]c1=O,> 100,> 100,> 100,> 200,> 100,–,–
Nc1nc(O)c2ncn([C@H]3C=C(CO)[C@H](O)[C@@H]3O)c2n1,> 100,> 100,> 100,> 200,> 100,–,–
Cc1cn([C@H]2C=C(CO)[C@H](O)[C@@H]2O)c(=O)[nH]c1=O,> 100,> 100,> 100,> 200,> 100,–,–
O=c1[nH]c(=O)n([C@H]2C=C(CO)[C@H](O)[C@@H]2O)cc1F,> 100,> 100,> 100,> 200,> 100,–,–
Nc1nc(=O)n([C@H]2C=C(CO)[C@H](O)[C@@H]2O)cc1F,> 100,> 100,> 100,> 200,> 100,–,–
O=c1ccn([C@H]2C=C(CO)[C@H](O)[C@@H]2O)c(=O)[nH]1,> 100,> 100,> 100,> 200,> 100,–,–
OCC1=C[C@@H](n2cnc3c(O)ncnc32)[C@H](O)[C@@H]1O,> 100,> 100,> 100,> 200,> 100,–,–
Nc1ccn([C@@H]2C=C(CO)[C@@H](O)[C@H]2O)c(=O)n1,0.08,6.5,0.06,0.2,1.95,–,–
O=c1cnn([C@@H]2O[C@H](CO)[C@@H](O)[C@H]2O)c(=O)[nH]1 [6-AZAURIDINE],–,–,–,1.2,> 100,–,–
Nc1ncnc2c1ncn2[C@@H]1C=C(CO)[C@@H](O)[C@H]1O [NEOPLANOCIN A],1.2,44.6,0.1,> 51,3.5,–,–
Cc1cn([C@H]2C[C@H](N=[N+]=[N-])[C@@H](CO)O2)c(=O)[nH]c1=O [ZIDOVUDINE],–,> 100,0.004,–,–,–,–
